Test results from ChEMBL document CHEMBL1131471, “N-[trans-2-[[2'-(acetylamino)cyclohexyl]oxy]acetyl]-L-alanyl-D-glutamic acid: a novel immunologically active carbocyclic muramyl dipeptide analogue” (1998).

Key:
Mus musculus [1] = experiment: Compound was tested for its ability to enhance nonspecific resistance to expt. fungal infection in mice immunosuppressed with cyclophosphamide and infected with candida albicans at 3x 0.1 mg/kg/day; survival increase = 0/6; assay type: functional
Method in brief: (§1)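 Groups of 10 mice in a controlled room. Test substance or vehicle (distilled water) was given ip on days 1, 3 and 5. Cyclophosphamide 30 mg/kg po was given on days 2, 4 and 6. One hour after the last cyclophosphamide dose, mice were challenged with C. albicans at a level set for 70–90% mortality within 10 days in vehicle controls. Survival over 10 days was scored as (treated − CP-only survivors)/(unsuppressed control − CP-only survivors).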

Mus musculus [2] = experiment: Compound was tested for its ability to enhance nonspecific resistance to expt. fungal infection in mice immunosuppressed with cyclophosphamide and infected with candida albicans at 3x10 mg/kg/day; survival increase = 0/6; assay type: functional; method in brief: as §1
Mus musculus [3] = experiment: Compound was tested for its ability to enhance nonspecific resistance to expt. fungal infection in mice immunosuppressed with cyclophosphamide and infected with candida albicans at 3x100 mg/kg/day; survival increase = 0/6; assay type: functional; method in brief: as §1
Mus musculus [4] = experiment: Compound was tested for its ability to enhance nonspecific resistance to expt. fungal infection in mice immunosuppressed with cyclophosphamide and infected with candida albicans at 3x1 mg/kg/day; survival increase = 1/6; assay type: functional; method in brief: as §1
Mus musculus [5] = experiment: Compound was tested for its ability to enhance nonspecific resistance to expt. fungal infection in mice immunosuppressed with cyclophosphamide and infected with candida albicans at 3x100 mg/kg/day; survival increase = 2/6; assay type: functional; method in brief: as §1
Mus musculus [6] = experiment: Compound was tested for its ability to enhance nonspecific resistance to expt. fungal infection in mice immunosuppressed with cyclophosphamide and infected with candida albicans at 3x10 mg/kg/day; survival increase = 2/6; assay type: functional; method in brief: as §1
Mus musculus [7] = experiment: Compound was tested for its ability to enhance nonspecific resistance to expt. fungal infection in mice immunosuppressed with cyclophosphamide and infected with candida albicans at 3x100 mg/kg/day; survival increase = 1/6; assay type: functional; method in brief: as §1
Mus musculus [8] = experiment: Compound was tested for its ability to enhance nonspecific resistance to expt. fungal infection in mice immunosuppressed with cyclophosphamide and infected with candida albicans at 3x 0.1 mg/kg/day;survival increase = 0/6; assay type: functional; method in brief: as §1
Mus musculus [9] = experiment: Compound was tested for its ability to enhance nonspecific resistance to expt. fungal infection in mice immunosuppressed with cyclophosphamide and infected with candida albicans at 3x1 mg/kg/day; survival increase = 0/6; assay type: functional; method in brief: as §1
Mus musculus [10] = species: Mus musculus; experiment: Compound was tested for its effect on number of B-cells at 25 microg daily dose in mouse; assay type: functional, B-cell
Method in brief: (§2)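 Female HAN–NmRi mice (3–4 weeks) got thioglycolate ip and the dose ip in 0.5 mL on days 1–3, and spleens were taken on day 4. B cells were stained with FITC goat anti-mouse IgG. T cells were stained with rat anti-Thy-1 and then FITC goat anti-rat Ig. Cells were counted by fluorescence microscopy and reported in millions as mean ± SEM with p values.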

Mus musculus [11] = species: Mus musculus; experiment: Compound was tested for blast transformation ability of lymphocytes, stimulated in vitro with Concanavalin A expressed as amount of [3H]-thymidine incorporated in lymphocyte DNA at 0.25 microg daily dose in mouse; assay type: functional
Method in brief: (§3)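 Female HAN–NmRi mice (3–4 weeks, 17–20 g) got 1 mL thioglycolate ip, then the dose in 0.5 mL ip one hour later, repeated on days 2 and 3. On day 4, spleen lymphocytes were taken at 1 × 10^6/mL in RPMI 1640 with 10% FCS and stimulated with Con A at 16, 8 or 4 μg/mL for 2 days at 37 °C, 5% CO2. [3H]thymidine was then added for 16 h and counted by β-counter. Results are cpm, n = 5.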

Mus musculus [12] = species: Mus musculus; experiment: Compound was tested for its effect on number of T cells at 25 microg daily dose in mouse; assay type: functional, T-cell; method in brief: as §2
Mus musculus [13] = species: Mus musculus; experiment: Compound was tested for immunomodulatory effect on macrophage activation without costimulation with PMA measured as UV absorption difference with test sample at 0.25 microg daily dose and blank/mg of cell protein in mouse; assay type: functional
Method in brief: (§4)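 Female HAN–NmRi mice got thioglycolate ip plus the dose ip (0.5 mL) daily for 3 days and were killed on day 4. Peritoneal cells were washed out, erythrocytes lysed hypo-osmotically, and cells plated at 1.5 × 10^6/mL. They adhered for 2 h and nonadherent cells were rinsed off. Macrophages were given 160 μM ferricytochrome c in HBSS, with or without 200 nM PMA; the blank added 340 U/mL SOD. After 90 min at 37 °C, absorbance was read at […].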

Mus musculus [14] = species: Mus musculus; experiment: Compound was tested for immunomodulatory effect on macrophage activation without costimulation with PMA measured as UV absorption difference with test sample at 2.5 microg daily dose and blank/mg of cell protein in mouse; assay type: functional; method in brief: as §4
Mus musculus [15] = species: Mus musculus; experiment: Compound was tested for blast transformation ability of lymphocytes, stimulated in vitro with Concanavalin A expressed as amount of [3H]thymidine incorporated in lymphocyte DNA at 2.5 microg daily dose in mouse; assay type: functional; method in brief: as §3
Mus musculus [16] = species: Mus musculus; experiment: Compound was tested for its effect on number of peritoneal macrophages at 2.5 microg daily dose in mouse; assay type: functional
Method in brief: (§5)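 Female HAN–NmRi mice got thioglycolate ip and the dose ip (0.5 mL) daily for 3 days. On day 4, peritoneal cells were washed out with ice-cold RPMI 1640. Macrophages were counted with trypan blue in a Neubauer chamber, excluding contaminating cells by morphology, and reported in millions as mean ± SEM.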

Mus musculus [17] = species: Mus musculus; experiment: Compound was tested for its effect on number of total spleen cells at 0.25 microg daily dose in mouse; assay type: functional; method in brief: as §2
Mus musculus [18] = species: Mus musculus; experiment: Compound was tested for its effect on number of total spleen cells at 2.5 microg daily dose in mouse; assay type: functional; method in brief: as §2
Mus musculus [19] = species: Mus musculus; experiment: Compound was tested for its effect on number of T cells at 0.25 microg daily dose in mouse; assay type: functional, T-cell; method in brief: as §2
Mus musculus [20] = species: Mus musculus; experiment: Compound was tested for blast transformation ability of lymphocytes, stimulated in vitro with Concanavalin A expressed as amount of [3H]thymidine incorporated in lymphocyte DNA at 25 microg daily dose in mouse; assay type: functional; method in brief: as §3
Mus musculus [21] = species: Mus musculus; experiment: Compound was tested for immunomodulatory effect on macrophage activation with costimulation with PMA measured as UV absorption difference with test sample at 25 microg daily dose and blank/mg of cell protein in mouse; assay type: functional; method in brief: as §4
Mus musculus [22] = species: Mus musculus; experiment: Compound was tested for its effect on number of T cells at 2.5 microg daily dose in mouse; assay type: functional, T-cell; method in brief: as §2
Mus musculus [23] = species: Mus musculus; experiment: Compound was tested for its effect on number of B-cells at 2.5 microg daily dose in mouse; assay type: functional, B-cell; method in brief: as §2
Mus musculus [24] = species: Mus musculus; experiment: Compound was tested for its effect on number of peritoneal macrophages at 0.25 microg daily dose in mouse; assay type: functional; method in brief: as §5
Mus musculus [25] = species: Mus musculus; experiment: Compound was tested for its effect on number of B-cells at 0.25 microg daily dose in mouse; assay type: functional, B-cell; method in brief: as §2
Mus musculus [26] = species: Mus musculus; experiment: Compound was tested for immunomodulatory effect on macrophage activation without costimulation with PMA measured as UV absorption difference with test sample at 25 microg daily dose and blank/mg of cell protein in mouse; assay type: functional; method in brief: as §4
Mus musculus [27] = species: Mus musculus; experiment: Compound was tested for immunomodulatory effect on macrophage activation with costimulation with PMA measured as UV absorption difference with test sample at 2.5 microg daily dose and blank/mg of cell protein in mouse; assay type: functional; method in brief: as §4
Mus musculus [28] = species: Mus musculus; experiment: Compound was tested for its effect on number of peritoneal macrophages at 25 microg daily dose in mouse; assay type: functional; method in brief: as §5
Mus musculus [29] = species: Mus musculus; experiment: Compound was tested for its effect on number of total spleen cells at 25 microg daily dose in mouse; assay type: functional; method in brief: as §2
Mus musculus [30] = species: Mus musculus; experiment: Compound was tested for immunomodulatory effect on macrophage activation with costimulation with PMA measured as UV absorption difference with test sample at 0.25 microg daily dose and blank/mg of cell protein in mouse; assay type: functional; method in brief: as §4
Mus musculus [31] = experiment: Compound was tested for its ability to enhance nonspecific resistance to expt. fungal infection in mice immunosuppressed with cyclophosphamide and infected with candida albicans at 3x30 mg/kg/day; survival increase = 1/6; assay type: functional; method in brief: as §1
Mus musculus [32] = experiment: Compound was tested for its ability to enhance nonspecific resistance to expt. fungal infection in mice immunosuppressed with cyclophosphamide and infected with candida albicans at 3x10 mg/kg/day; survival increase = 1/6; assay type: functional; method in brief: as §1
Mus musculus [33] = experiment: Compound was tested for its ability to enhance nonspecific resistance to expt. fungal infection in mice immunosuppressed with cyclophosphamide and infected with candida albicans at 3x10 mg/kg/day; survival increase = 3/6; assay type: functional; method in brief: as §1
Mus musculus [34] = experiment: Compound was tested for its ability to enhance nonspecific resistance to expt. fungal infection in mice immunosuppressed with cyclophosphamide and infected with candida albicans at 3x 0.1 mg/kg/day; survival increase = 2/6; assay type: functional; method in brief: as §1
Mus musculus [35] = experiment: Compound was tested for its ability to enhance nonspecific resistance to expt. fungal infection in mice immunosuppressed with cyclophosphamide and infected with candida albicans at 3x100 mg/kg/day; survival increase = 3/6; assay type: functional; method in brief: as §1
Mus musculus [36] = experiment: Compound was tested for its ability to enhance nonspecific resistance to expt. fungal infection in mice immunosuppressed with cyclophosphamide and infected with candida albicans at 3x1 mg/kg/day; survival increase = 2/6; assay type: functional; method in brief: as §1
Mus musculus [37] = experiment: Compound was tested for its ability to enhance nonspecific resistance to expt. fungal infection in mice immunosuppressed with cyclophosphamide and infected with candida albicans at 3x30 mg/kg/day; survival increase = 3/6; assay type: functional; method in brief: as §1
Mus musculus [38] = experiment: Compound was tested for its ability to enhance nonspecific resistance to expt. fungal infection in mice immunosuppressed with cyclophosphamide and infected with candida albicans at 3x 0.1 mg/kg/day; survival increase = 3/6; assay type: functional; method in brief: as §1
Mus musculus [39] = experiment: Compound was tested for its ability to enhance nonspecific resistance to expt. fungal infection in mice immunosuppressed with cyclophosphamide and infected with candida albicans at 3x1 mg/kg/day; survival increase = 3/6; assay type: functional; method in brief: as §1

CC(=O)N[C@@H]1CCCC[C@H]1OCC(=O)N[C@@H](C)C(=O)N[C@H](CCC(=O)O)C(N)=O
Survival increase (Mus musculus [1]): 0
Survival increase (Mus musculus [2]): 0
Survival increase (Mus musculus [3]): 0
Survival increase (Mus musculus [4]): 1

CC(=O)N[C@H]1CCCC[C@@H]1OCC(=O)N[C@@H](C)C(=O)N[C@H](CCC(=O)O)C(=O)O
Survival increase (Mus musculus [1]): 0
Survival increase (Mus musculus [5]): 2
Survival increase (Mus musculus [6]): 2
Survival increase (Mus musculus [4]): 1

CC(=O)N[C@H]1CCCC[C@@H]1OCC(=O)N[C@@H](C)C(=O)N[C@H](CCC(=O)O)C(N)=O
Survival increase (Mus musculus [7]): 1
Survival increase (Mus musculus [2]): 0
Survival increase (Mus musculus [8]): 0
Survival increase (Mus musculus [9]): 0

CC(=O)NC1CCCCC1OCC(=O)N[C@@H](C)C(=O)N[C@H](CCC(=O)O)C(=O)O (stereo partly drawn)
Number (Mus musculus [10]): 20.5 millions
Amount of [3H]thymidine (Mus musculus [11]): 10780 c.p.m.
Number (Mus musculus [12]): 9.72 millions
Macrophage activation (Mus musculus [13]): 237
Macrophage activation (Mus musculus [14]): 431
Amount of [3H]thymidine (Mus musculus [15]): 16830 c.p.m.
Number (Mus musculus [16]): 2.87 millions
Number (Mus musculus [17]): 5.66 millions
Number (Mus musculus [18]): 8.14 millions
Number (Mus musculus [19]): 11.7 millions
Amount of [3H]thymidine (Mus musculus [20]): 25990 c.p.m.
Macrophage activation (Mus musculus [21]): 1709
Number (Mus musculus [22]): 12.88 millions
Number (Mus musculus [23]): 23.76 millions
Number (Mus musculus [24]): 2.58 millions
Number (Mus musculus [25]): 18.42 millions
Macrophage activation (Mus musculus [26]): 489
Macrophage activation (Mus musculus [27]): 1494
Number (Mus musculus [28]): 0.92 millions
Number (Mus musculus [29]): 9.93 millions
Macrophage activation (Mus musculus [30]): 1298

CCCCCC(=O)NC1CCCCC1OCC(=O)N[C@@H](C)C(=O)N[C@H](CCC(=O)O)C(N)=O (stereo partly drawn)
Survival increase (Mus musculus [1]): 0
Survival increase (Mus musculus [9]): 0
Survival increase (Mus musculus [31]): 1
Survival increase (Mus musculus [32]): 1

CC(=O)N[C@@H]1CCCC[C@H]1OCC(=O)N[C@@H](C)C(=O)N[C@H](CCC(=O)O)C(=O)O
Survival increase (Mus musculus [33]): 3
Survival increase (Mus musculus [34]): 2
Survival increase (Mus musculus [4]): 1
Survival increase (Mus musculus [35]): 3

C[C@H](NC(=O)C1(C)OC2(C)CCCCC2(C)NC1=O)C(=O)N[C@H](CCC(=O)O)C(=O)O (stereo partly drawn)
Survival increase (Mus musculus [1]): 0
Survival increase (Mus musculus [2]): 0
Survival increase (Mus musculus [9]): 0
Survival increase (Mus musculus [5]): 2

CCCCCCCCCCCC(=O)NC1CCCCC1OCC(=O)N[C@@H](C)C(=O)N[C@H](CCC(=O)O)C(N)=O (stereo partly drawn)
Survival increase (Mus musculus [1]): 0
Survival increase (Mus musculus [36]): 2
Survival increase (Mus musculus [33]): 3
Survival increase (Mus musculus [37]): 3

CC(C)(N1CC1C#N)N1CC1C(N)=O (stereo not drawn) [AZIMEXON]
Survival increase (Mus musculus [38]): 3
Survival increase (Mus musculus [33]): 3
Survival increase (Mus musculus [39]): 3
Survival increase (Mus musculus [35]): 3
